Screening data: PubChem BioAssay, several laboratories
KCC2 mod = modulates chloride dependent transport by human KCC2; Q9H2X9; actives 2.2% (n = 190,000); B-score of Tl+ flux slope (higher = more flux/activation; lower = inhibition) at 10 µM; KCC2 cells, thallium flux FluoZin-2 fluorescence; AID 1456;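 active = thallium flux slope and its plate-corrected score both differing from the plate sample mean at a set confidence after two filtering rounds, in either direction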;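 note: slope of fluorescence scaled to starting intensity during 10 to 20 s after thallium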
hERG rescue = compounds protecting human hERG from proarrhythmic drug block; Q12809; CHO-hERG, FluxOR thallium flux, dofetilide IC70 present; activation (rescue from dofetilide block), less the hit threshold, % at 10 µM; actives 0.51% (n = 310,000); AID 1511;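 active = activation above the mean of controls blocked by dofetilide plus 5 SD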;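 note: thallium influx through hERG after potassium depolarization seen as dye fluorescence rise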
KCNK3 block = human KCNK3 channel inhibition, primary screen; B-score at 10 µM; actives 0.84% (n = 340,000); O14649; CHO-KCNK3 thallium flux, FluxOR fluorescence; stronger effect = lower value;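 active = B-score under library mean minus 4 SD, starting fluorescence ratio at most library mean plus 5 SD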;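 note: more negative B-score means stronger inhibition of thallium flux through KCNK3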
Target sequence (O14649 whole entry, looked up): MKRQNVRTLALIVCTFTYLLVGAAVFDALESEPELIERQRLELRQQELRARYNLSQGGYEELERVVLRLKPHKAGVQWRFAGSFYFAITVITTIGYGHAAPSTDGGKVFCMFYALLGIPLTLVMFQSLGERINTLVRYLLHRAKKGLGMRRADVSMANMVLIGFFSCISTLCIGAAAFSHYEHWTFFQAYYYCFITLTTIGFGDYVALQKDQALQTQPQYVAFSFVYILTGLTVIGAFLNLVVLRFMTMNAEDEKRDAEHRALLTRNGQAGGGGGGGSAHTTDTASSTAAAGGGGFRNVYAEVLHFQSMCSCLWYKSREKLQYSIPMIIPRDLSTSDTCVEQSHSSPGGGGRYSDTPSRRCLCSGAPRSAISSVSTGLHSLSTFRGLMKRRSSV
KCNQ1 act = human KCNQ1 channel potentiation or activation. P51787. CHO-K1 KCNQ1, thallium flux FluxOR fluorescence; stronger effect = higher value. B-score at 10 µM. actives 0.35% (n = 310,000). AID 2648;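 active = fluorescence ratio B-score, a plate-corrected score, at least three library SD, with initial intensity B-score within 5 SD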
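Assay system: CHO-K1 cells stably expressing KCNQ1; Medium: assay buffer with matched DMSO; Also added: K+/Tl+ depolarizing stimulus; Dosing: single dose; Timing: dye 90 min, compound 20 min, room temperature; Measured by: kinetic FluxOR thallium fluorescence, 10-s 1-Hz baseline, 110-s post-stimulus read; Read-out: peak-minus-minimum fluorescence over initial fluorescence, negative-control normalized, B-scored.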
KCNK9 inh = inhibitors of human KCNK9 two-pore domain potassium channel; Q9NPC2; HEK293 KCNK9, FluxOR thallium flux fluorescence; stronger effect = lower value; B-score at 10 µM; actives 1.2% (n = 310,000); AID 488922;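 active = ratio B-score over 3 SD below the library mean, with starting fluorescence within 5 SD of its mean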;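 note: negative B-score means less thallium flux so channel inhibition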
KCNQ1 block = blocks the human KCNQ1 potassium channel; CHO-K1 KCNQ1, FluxOR thallium flux fluorescence; stronger effect = higher value; B-score at 10 µM; actives 1.3% (n = 310,000); AID 2642;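 active = compounds whose thallium flux B-score, printed positive for inhibition, exceeds three library SD while starting fluorescence stays within three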;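 note: channel opened by potassium depolarization with thallium stimulus after 20 min compound exposure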
KCNK3 inh conf = human KCNK3 channel inhibition, confirmation assay; shares compounds with KCNK3 block; CHO-KCNK3 thallium flux, FluxOR fluorescence; 0% buffer, 100% carvedilol maximal block; ratio percent of control, % at 10 µM; actives 99% (n = 2,400); AID 651638;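 active = ratio percent of control, averaged over triplicates, above buffer control mean plus 5 SD, cut at about 64% in these data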;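 note: ratio is the fluorescence rise from min to max over baseline after thallium stimulus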
KCNK3 noninduced = activity in cells without induced KCNK3 expression; shares compounds with KCNK3 block; non-induced KCNK3 parental cells, FluxOR thallium flux; stronger effect = lower value; thallium flux ratio (lower = more inhibition) at 10 µM; actives 40% (n = 2,400);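 active = thallium flux ratio, averaged over three wells, more than 5 SD below the buffer control mean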;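 note: host cells are CHO cells without KCNK3 induction; ratio is peak minus trough fluorescence over baseline then normalized to buffer controls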
Numbers without * were called inactive; i = inactive; · = no result given. Shown are actives, neighbours in structure and some others; about 4.1% of the full set was active somewhere.

SMILES	KCC2 mod	hERG rescue	KCNK3 block	KCNQ1 act	KCNK9 inh	KCNQ1 block	KCNK3 inh conf	KCNK3 noninduced
CCSc1nc(-c2ccc(OC)cc2)ccc1C#N	0.07	-8	-8.8*	i	i	i	113*	i
CCOC(=O)C1=C(CSc2nc(-c3ccncc3)ccc2C#N)OC(N)=C(C#N)C1c1cccnc1 (centres undefined)	-2.7	-7	i	i	i	i	·	·
COc1ccccc1/C=C/C=N/n1c(-c2ccccc2)n[nH]c1=S	0.48	-4	i	i	i	i	·	·
O=C(Nc1ccc2c(c1)OCCO2)c1cc(F)c(F)cc1Cl	·	-1	i	i	i	i	·	·
COCCN=c1scc(-c2ccco2)n1/N=C/c1ccc(O)c(O)c1O	-0.078	·	i	·	·	·	·	·
O=C(O)C[C@@H]1C(=O)O[C@@H]2C(COC(=O)c3cc(O)c(O)c(O)c3)O[C@@H](OC(=O)c3cc(O)c(O)c(O)c3)[C@@H](OC(=O)c3cc(O)c(O)c4c3[C@H]1[C@H](O)C(=O)O4)[C@H]2OC(=O)c1cc(O)c(O)c(O)c1 (some centres undefined)	-1.1	·	·	·	·	·	·	·
O=C(Nc1ccc(Cl)cc1)c1cc(Br)ccc1OCC(=O)N1CCOCC1	·	-3	-10*	i	i	i	112*	i
Fc1ccccc1C1c2cccn2CCN1C(=S)Nc1ccc(Br)cc1 (centres undefined)	0.62	-17	-15*	i	i	7*	132*	0.12*
COc1cccc(/C=C2/Sc3ccc(C(=O)NCCN4CCCCCC4)cc3NC2=O)c1	·	-35	-10*	i	i	7*	112*	i
CCn1c(SCC(=O)Nc2oc(-c3ccccc3)c(-c3ccccc3)c2C#N)nnc1-c1ccco1	-2	-11	i	i	i	i	·	·
COc1ccc(-c2csc3ncnc(N4CCN(c5ccccc5[N+](=O)[O-])CC4)c23)cc1	·	-16	-8.7*	i	i	8*	97*	i
CCOc1nc(CC(C)C)c2c(c1C#N)CC(C)(C)OC2	-0.24	-14	-9*	i	i	i	111*	i
O=S(=O)(c1ccccc1F)N1CCN(Cc2cc3c(cc2Br)OCCO3)CC1	·	·	i	·	·	·	·	·
Cc1ccccc1OCC(O)Cn1c2ccccc2c2ccccc21 (centres undefined)	·	-5	-9.7*	i	-6.7*	i	131*	0.13*
Cc1nn(-c2ccc(C(=O)NCC(c3ccco3)N3CCCC3)cc2)c(C)c1Cl (centres undefined)	·	·	i	·	·	·	·	·
CC(Cl)C(=O)NN=C(c1ccccc1)c1ccccc1 (centres undefined)	0.0057	-13	-8.9*	i	i	i	94*	i
CCC(C)Oc1cccc(C(=O)Nc2ccccc2N2CCOCC2)c1 (centres undefined)	0.034	-16	-9.8*	i	i	i	125*	0.15*
CCNC(=O)c1ccccc1SCc1ccccc1	-1.9	-4	i	i	i	i	·	·
COCCOC(=O)C1=C(C)N=C2SCCC(=O)N2C1/C=C/c1ccccc1 (centres undefined)	1.1	-6	-13*	i	i	i	105*	0.16*
O=S(=O)(c1cccc(COc2c(Cl)cccc2Cl)c1)N1CCOCC1	·	-6	-9.5*	i	i	i	120*	i
COC(=O)c1c(NC(C)=O)sc2c1CCCC2	0.93	-9	i	i	i	i	·	·
CSc1ccccc1OCc1cc(C(=O)N2CCC(c3ccncc3)CC2)no1	·	-19	i	i	i	i	·	·
COc1ccc(/C(C)=N/N2C(=O)c3ccccc3NC2c2ccc(O)c(OC)c2)cc1 (centres undefined)	0.74	-12	-9.3*	i	i	i	99*	i
Cc1ccc(S(=O)(=O)Nc2ccc(N(C)S(=O)(=O)c3ccc(C)cc3)cc2)cc1	-0.52	-9	i	i	-7*	i	86*	i
Oc1ccccc1/C=N/c1c(-c2ccco2)nc2ccccn12	0.55	-17	-9.7*	i	i	i	95*	i
SMILES	KCC2 mod	hERG rescue	KCNK3 block	KCNQ1 act	KCNK9 inh	KCNQ1 block	KCNK3 inh conf	KCNK3 noninduced
CCOc1ccc(-c2csc(NC(=O)c3ccco3)n2)cc1	·	1	i	i	i	i	·	·
Cn1c(=O)n(CCCOc2ccc(Cl)cc2)c2ccccc21	-0.063	-11	-8.7*	i	i	i	100*	i
CC(C)(C)OC(=O)N1CCN(c2ccc(NC(=O)c3ccco3)cc2)CC1	·	-9	i	i	i	i	·	·
CSCC(C)N1CCC(N2CCC(C(=O)NCc3ccccn3)CC2)CC1 (centres undefined)	·	-11	i	i	i	i	·	·
O=[N+]([O-])c1ccc(-c2ccc(/C=N/Nc3nc(N4CCCC4)nc(N4CCCC4)n3)o2)cc1	0.96	-19	-9.8*	i	i	7*	141*	0.11*
COCCC(=O)N1CCCC(C(=O)c2ccc3c4c(cccc24)CC3)C1 (centres undefined)	-0.02	-8	-11*	i	i	i	86*	0.15*
COc1cccc(C(=O)NC(=S)Nc2ccccc2N2CCOCC2)c1	·	-17	i	i	i	i	·	·
COc1ccc([C@H]2C(C(=O)O)=C[C@@H](C(C)(C)C)N2S(=O)(=O)c2ccc(C)cc2)cc1OC	·	·	i	·	·	·	·	·
CC(C)c1ccccc1-n1c(SCC(=O)c2ccc3c(c2)NC(=O)CO3)nc2ccccc2c1=O	-0.014	-22	-11*	i	-7.4*	6*	115*	0.15*
CCOC(=O)C1CCN(C(=O)CCc2nnc3ccc(N4CCC(C)CC4)nn23)CC1	·	-8	i	i	i	i	·	·
CCC(C)(C)C1CCc2[nH]nc(C(=O)NCCNC(=O)OC(C)(C)C)c2C1 (centres undefined)	·	·	i	·	·	·	·	·
O=C(Nc1ccc(F)cc1)Nc1cnccn1	·	-5	i	i	i	i	·	·
O=C(COC(=O)c1cc(S(=O)(=O)N2CCc3ccccc3C2)ccc1Cl)NCc1ccco1	·	-6	-9.4*	i	i	i	97*	i
Cn1c(=O)c(=O)n(C)c2cc(S(=O)(=O)N3CCCC3C(=O)Nc3ccccc3F)ccc21 (centres undefined)	·	-5	i	i	i	i	·	·
